# Experimental data reported in ChEMBL document CHEMBL3997791, “Nanomolar-Potency Aminophenyl-1,3,5-triazine Activators of the Cystic Fibrosis Transmembrane Conductance Regulator (CFTR) Chloride Channel for Prosecretory Therapy of Dry Eye Diseases” (J Med Chem, 2017).
# The source made the active and inactive calls. No cut-off for these calls is given here.
# System: Mus musculus
# Experiment: Induction of tear secretion in mouse at 250 pmol administered as single topical dose up to 8 hrs by phenol red thread test
# Assay type: functional
# Conditions: not given
# How it was run: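 Mice 8–12 weeks (25–35 g); single ocular dose of 250 pmol (100 μM) in 2.5 μL vehicle (0.3% CMC in Ringer's), both eyes treated identically, vehicle control. Tear volume by phenol red thread, 10 s in lateral canthus under isoflurane, before and at set times after dosing. 5 mice, 10 eyes per condition; two-way ANOVA with Dunnett test.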
row,Structure (SMILES),Activity
1,CCN(CC)c1nc(Nc2ccccc2)nc(OC(C(F)(F)F)C(F)(F)F)n1,Active

# Target: T1, Cystic fibrosis transmembrane conductance regulator (Homo sapiens, UniProt P13569)
# Experiment: Activation of human CFTR expressed in FRT cells co-expressing YFP assessed as increase in forskolin-stimulated iodide influx at 10 uM measured after 10 mins for 2 to 12 sec by fluorescence assay
# Assay type: cell-based
# Conditions: not given
# How it was run: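 FRT cells stably coexpressing human wild-type CFTR and YFP-H148Q halide sensor; PBS wash, then 10 min with compound in PBS containing 125 nM forskolin. Plate reader: 2 s baseline, then 12 s after rapid iodide-containing solution addition; initial iodide influx rate taken as linear measure of channel function.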
# Target sequence in this assay (P13569 whole entry, looked up): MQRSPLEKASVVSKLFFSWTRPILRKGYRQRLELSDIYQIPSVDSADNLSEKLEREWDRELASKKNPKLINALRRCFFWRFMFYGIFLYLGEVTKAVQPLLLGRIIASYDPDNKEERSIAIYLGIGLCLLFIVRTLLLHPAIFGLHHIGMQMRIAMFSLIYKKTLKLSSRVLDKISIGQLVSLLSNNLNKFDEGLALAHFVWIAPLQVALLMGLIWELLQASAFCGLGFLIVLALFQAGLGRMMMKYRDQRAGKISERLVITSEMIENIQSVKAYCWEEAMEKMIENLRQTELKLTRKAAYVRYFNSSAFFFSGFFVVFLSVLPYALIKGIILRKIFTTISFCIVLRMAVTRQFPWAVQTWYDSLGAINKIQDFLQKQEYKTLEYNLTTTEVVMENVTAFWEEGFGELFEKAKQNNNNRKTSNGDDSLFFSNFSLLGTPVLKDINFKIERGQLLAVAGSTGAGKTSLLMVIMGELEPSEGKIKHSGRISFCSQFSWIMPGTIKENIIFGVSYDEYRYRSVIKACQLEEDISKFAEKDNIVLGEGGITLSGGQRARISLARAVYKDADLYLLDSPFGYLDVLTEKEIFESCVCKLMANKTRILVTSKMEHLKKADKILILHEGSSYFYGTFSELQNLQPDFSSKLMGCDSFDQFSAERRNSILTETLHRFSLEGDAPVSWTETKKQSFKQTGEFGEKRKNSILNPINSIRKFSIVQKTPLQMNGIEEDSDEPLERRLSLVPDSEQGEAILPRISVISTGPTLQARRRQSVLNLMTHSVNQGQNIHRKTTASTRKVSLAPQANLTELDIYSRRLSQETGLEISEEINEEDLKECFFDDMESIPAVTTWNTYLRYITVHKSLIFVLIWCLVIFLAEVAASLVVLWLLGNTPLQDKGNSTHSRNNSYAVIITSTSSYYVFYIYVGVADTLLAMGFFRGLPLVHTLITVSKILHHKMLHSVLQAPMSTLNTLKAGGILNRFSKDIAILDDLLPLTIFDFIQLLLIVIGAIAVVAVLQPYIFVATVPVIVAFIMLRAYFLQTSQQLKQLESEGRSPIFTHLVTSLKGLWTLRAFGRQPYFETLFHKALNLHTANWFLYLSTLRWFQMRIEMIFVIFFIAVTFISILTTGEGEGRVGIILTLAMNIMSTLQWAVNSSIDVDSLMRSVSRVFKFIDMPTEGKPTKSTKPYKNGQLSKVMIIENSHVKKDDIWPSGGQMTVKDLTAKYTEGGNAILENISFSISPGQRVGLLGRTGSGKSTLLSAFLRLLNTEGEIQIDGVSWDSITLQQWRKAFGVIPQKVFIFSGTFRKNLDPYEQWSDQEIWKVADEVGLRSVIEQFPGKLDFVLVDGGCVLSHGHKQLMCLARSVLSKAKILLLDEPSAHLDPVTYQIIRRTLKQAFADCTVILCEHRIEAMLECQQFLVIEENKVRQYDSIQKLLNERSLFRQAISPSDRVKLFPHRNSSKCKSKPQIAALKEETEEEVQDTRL
row,Structure (SMILES),Activity
1,Fc1ccc(Nc2nc(OC(C(F)(F)F)C(F)(F)F)nc(N3CCCCC3)n2)cc1,inactive
2,FC(F)(F)C(Oc1nc(Nc2cccnc2)nc(OC(C(F)(F)F)C(F)(F)F)n1)C(F)(F)F,inactive
3,CC(=O)c1ccc(Nc2nc(OC(C(F)(F)F)C(F)(F)F)nc(OC(C(F)(F)F)C(F)(F)F)n2)cc1,inactive
4,Cc1ccccc1Nc1nc(OC(C(F)(F)F)C(F)(F)F)nc(OC(C(F)(F)F)C(F)(F)F)n1,inactive
5,O=[N+]([O-])c1ccc(Nc2nc(OC(C(F)(F)F)C(F)(F)F)nc(OC(C(F)(F)F)C(F)(F)F)n2)cc1,inactive
6,C=CCNc1nc(Nc2cccc([N+](=O)[O-])c2)nc(OC(C(F)(F)F)C(F)(F)F)n1,Active
7,COc1nc(Nc2ccc(OC)c(Cl)c2)nc(OC)n1,inactive
8,COc1nc(Nc2ccc([N+](=O)[O-])cc2)nc(OC)n1,inactive
9,Cc1ccc(Nc2nc(OC(C(F)(F)F)C(F)(F)F)nc(N3CCCCC3)n2)cc1,inactive
10,CC(=O)N1CCN(c2nc(Nc3ccccc3C(=O)c3ccccc3)nc(OC(C(F)(F)F)C(F)(F)F)n2)CC1,inactive
11,FC(F)(F)C(Oc1nc(Nc2ccccc2)nc(OC(C(F)(F)F)C(F)(F)F)n1)C(F)(F)F,inactive
12,FC(F)(F)C(Oc1nc(N2CCCCCC2)nc(N(c2ccccc2)c2ccccc2)n1)C(F)(F)F,inactive
13,O=[N+]([O-])c1ccccc1Nc1nc(OC(C(F)(F)F)C(F)(F)F)nc(OC(C(F)(F)F)C(F)(F)F)n1,inactive
14,O=[N+]([O-])c1cccc(Nc2nc(OC(C(F)(F)F)C(F)(F)F)nc(OC(C(F)(F)F)C(F)(F)F)n2)c1,inactive
15,CCN(CC)c1nc(Nc2ccccc2)nc(OC(C(F)(F)F)C(F)(F)F)n1,Active

# Continued, values first:
row,Activity,Structure (SMILES)
1,inactive,CNc1nc(Nc2ccc(OC(F)(F)Cl)cc2)nc(OCC(F)(F)F)n1
2,inactive,CCC(C)Nc1nc(Nc2ccc([N+](=O)[O-])cc2)nc(OC(C(F)(F)F)C(F)(F)F)n1 (configuration not stated)
3,inactive,CN(C)c1nc(Nc2ccc(OC(F)(F)F)cc2)nc(OCC(F)(F)F)n1
4,inactive,CC(C)Nc1nc(Nc2ccc([N+](=O)[O-])cc2)nc(OC(C(F)(F)F)C(F)(F)F)n1
5,inactive,CNc1nc(Nc2ccc(C(C)=O)cc2)nc(OC(C(F)(F)F)C(F)(F)F)n1
6,inactive,COc1ccc(Nc2nc(NC3CCCCC3)nc(OC(C(F)(F)F)C(F)(F)F)n2)cc1
7,inactive,Cc1ccc(Nc2nc(OC(C(F)(F)F)C(F)(F)F)nc(OC(C(F)(F)F)C(F)(F)F)n2)cc1
8,inactive,CC(C)(C)Nc1nc(Nc2ccc(OC(F)(F)Cl)cc2)nc(OCC(F)(F)F)n1
9,Active,CNc1nc(Nc2ccc([N+](=O)[O-])cc2)nc(OCC(F)(F)C(F)F)n1
10,inactive,FC(F)(F)COc1nc(Nc2ccc(OC(F)(F)F)cc2)nc(NC2CC2)n1
11,inactive,FC(F)(F)COc1nc(Nc2ccccc2)nc(OCC(F)(F)F)n1
12,inactive,FC(F)(F)C(Oc1nc(Nc2ccc(Cl)cc2)nc(N2CCOCC2)n1)C(F)(F)F
13,inactive,CNc1nc(Nc2ccccc2C(F)(F)F)nc(OC(C(F)(F)F)C(F)(F)F)n1
14,inactive,FC(F)(F)COc1nc(Nc2ccc(OC(F)(F)Cl)cc2)nc(OCC(F)(F)F)n1

# Target: T1, Cystic fibrosis transmembrane conductance regulator
# Experiment: Activation of human CFTR expressed in FRT cells co-expressing YFP assessed as increase in forskolin-stimulated iodide influx measured after 10 mins for 2 to 12 sec by fluorescence assay
# Assay type: cell-based
# Conditions: not given
# Target sequence in this assay (P13569 whole entry): as the sequence (P13569 whole entry, looked up) above
row,Structure (SMILES),EC50 [nM]
1,CCN(CC)c1nc(Nc2ccc3[nH]ncc3c2)nc(OC(C(F)(F)F)C(F)(F)F)n1,2800
2,CCN(CC)c1nc(Nc2cccc([N+](=O)[O-])c2)nc(OC(C(F)(F)F)C(F)(F)F)n1,200
3,CCN(CC)c1nc(Nc2cccc(Cl)c2)nc(OC(C(F)(F)F)C(F)(F)F)n1,2800

# Second part, the molecule after the results:
row,EC50 [nM],Structure (SMILES)
1,2500,CCN(CC)c1nc(Nc2ccc(C(=O)O)cc2)nc(OCC(F)(F)C(F)F)n1
2,18000,CCN(CC)c1nc(Nc2ccc([N+](=O)[O-])cc2)nc(OC(C(F)(F)F)C(F)(F)F)n1

# System: not listed separately
# Experiment: Metabolic stability in rat hepatic microsomes assessed as parent compound remaining at 5 uM after 15 mins in presence of NADPH by LC-MS analysis
# Assay type: ADME, Microsome
# Conditions: liver microsomes, read-out: Stability
# How it was run: (§1)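 Compound at 5 μM incubated at 37 °C with rat liver microsomes (1 mg/mL) in potassium phosphate buffer with 1 mM NADPH; quenched with ice-cold EtOAc, centrifuged, supernatant analysed by LC/MS (C18, water/acetonitrile with 0.1% formic acid gradient, UV 254 nm) for parent remaining; mean ± SEM, n = 3.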
row,Structure (SMILES),"remaining at […], 5 µM [%]"
1,CCN(CC)c1nc(Nc2ccccc2)nc(OC(C(F)(F)F)C(F)(F)F)n1,< 40

# System: not listed separately
# Experiment: Metabolic stability in rat hepatic microsomes assessed as parent compound remaining at 5 uM after 60 mins in presence of NADPH by LC-MS analysis
# Assay type: ADME, Microsome
# Conditions: liver microsomes, read-out: Stability
# How it was run: as §1
row,Structure (SMILES),"remaining at 1 h, 5 µM [%]"
1,CCN(CC)c1nc(Nc2ccc3ncoc3c2)nc(OC(C(F)(F)F)C(F)(F)F)n1,60
